# Published values pooled from the literature.
# Protocols differ between the studies behind these lines.
# Observed: cell growth or viability
Structure (SMILES),cell line,assay,conditions,IC50 [µM]
CO[C@]12C[C@@H](COC(=O)c3cncc(Br)c3)CN(C)[C@@H]1Cc1cn(C)c3cccc2c13,HK-1,MTT,48 h,5.99
CNC(=O)c1cc(Oc2ccc(NC(=O)Nc3ccc(Cl)c(C(F)(F)F)c3)cc2)ccn1,NCI-H460,MTT,72 h,3.81
Cc1cc(/C=C/C#N)cc(C)c1Nc1ccnc(Nc2ccc(C#N)cc2)n1,HNE1,MTT,48 h,14.1
O=C1c2ccccc2C23C(=O)Nc4ccccc4C2(O)CCN13 (stereo not shown),L6,,,> 330
COc1cc2c3c(n(CCCN4CCOCC4)c(=O)c2cc1OC)-c1nc2c(cc1C3=O)OCO2,RS4-11,MTS,72 h,0.283
CN1C(=O)CCC(N2Cc3c(C#CC4CCN(C(=O)[C@H]5CC[C@H](NC(=O)[C@@H]6NC7(CCCCC7)[C@@]7(C(=O)Nc8cc(Cl)ccc87)[C@H]6c6cccc(Cl)c6F)CC5)CC4)cccc3C2=O)C1=O (stereo partly shown),RS4-11,,,0.751
C=CC(=O)Nc1cc(Nc2nccc(-c3cn(C)c4ccccc34)n2)c(OC)cc1N(C)CCN(C)C,NCI-H460,,72 h,5.38
N#Cc1cccc(CC=NNC(=N)NN=CCc2cccc(C#N)c2)c1,L6,resazurin,70 h,2.63
O=C1CCN2C(=O)c3cc(F)c(F)cc3C2C(=O)Nc2ccccc21 (stereo not shown),L6,,,> 290
N=C(N/N=C/c1cccc([N+](=O)[O-])c1)N/N=C/c1cccc([N+](=O)[O-])c1,L6,resazurin,70 h,17.7
O=C1CCN2C(=O)CCC2C(=O)Nc2ccccc21 (stereo not shown),L6,,,> 390
N=C(N/N=C/c1ccc(Oc2ccc(Cl)cc2)cc1)N/N=C/c1ccc(Oc2ccc(Cl)cc2)cc1,L6,resazurin,70 h,3.18
C=C(F)C(=O)N1CCN(c2nc(OC[C@@H]3CCCN3C)nc3c2CCN(c2cccc4cccc(Cl)c24)C3)C[C@@H]1CC#N,A-427,ATP luminescence,3D culture,> 1
O=C1CCN2C(=O)c3ccccc3C2C(=O)Nc2cc(F)ccc21 (stereo not shown),L6,,,> 300
N=C(N/N=C/c1ccc(Oc2ccccc2)cc1)N/N=C/c1ccc(Oc2ccccc2)cc1,L6,resazurin,70 h,4.44
COc1cc2nc(N3CCN(C(=O)C4COc5ccccc5O4)CC3)nc(N)c2cc1OC (stereo not shown),HK-1,MTT,48 h,31.7
O=C1Nc2ccccc2C2(O)CCN3C12c1ccccc1S3(=O)=O (stereo not shown),L6,,,> 290
N=C(NN=CCc1ccc(OC(F)F)cc1)NN=CCc1ccc(OC(F)F)cc1,L6,resazurin,70 h,2.03
COc1cc2c3c(n(CCCn4ccnc4)c(=O)c2cc1OC)-c1nc2c(cc1C3=O)OCO2,RS4-11,MTS,72 h,0.12
COc1cc2nc(N3CCN(C(=O)c4ccco4)CC3)nc(N)c2cc1OC,HNE1,MTT,48 h,41.6
N#Cc1cc(C=NNC(=N)NN=Cc2ccc(F)c(C#N)c2)ccc1F,L6,resazurin,70 h,5.95
CC(C)c1ccccc1[C@@H]1CCCN1C1CC2(CCN(c3ccc(C(=O)NS(=O)(=O)c4ccc(NC[C@H]5CC[C@](C)(O)CC5)c([N+](=O)[O-])c4)c(Oc4cnc5[nH]ccc5c4)c3)CC2)C1,RS4-11,ATP luminescence,48 h,0.00056
